# Data from ChEMBL document CHEMBL4406830, “Galloyl esters of trans-stilbenes are inhibitors of FASN with anticancer activity on non-small cell lung cancer cells” (Eur J Med Chem, 2019).
# Legend:
# NCI-H1703 [1] = assay: Antiproliferative activity against human NCI-H1703 cells expressing FASN assessed as growth inhibition at 25 uM after 72 hrs by MTS assay relative to control; assay type: functional; conditions: NCI-H1703, 72 h
# Procedure, shortened: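 H1703 cells were treated with a single 25 µM concentration for 72 h. Viability was measured by MTS at 490 nm, with 0.1% DMSO and media-only correction, relative to untreated control. Mean ± SD of n = 3 independent determinations, unpaired t test against control.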
# NCI-H1703 [2] = assay: Antiproliferative activity against human NCI-H1703 cells expressing FASN assessed as reduction in cell viability after 72 hrs by MTS assay; assay type: functional, cell-based; conditions: NCI-H1703, 72 h
# Procedure, shortened: (§1)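 ATCC-sourced cells. H1299, H1650, H1703 and PC-9 were grown in RPMI 1640 with 10% FBS. A549 was grown in high-glucose DMEM with 10% FBS and 1 mM pyruvate. SAEC was grown in BEGM. Cells were seeded at 3 × 10^3 per well (H1650 3.5 × 10^3) and left to attach overnight. Serial dilutions from DMSO stocks were added, 0.1% DMSO final, for 72 h at 37 °C, 5% CO2. Medium was replaced, MTS added, and A490 read after 2 h. IC50 was taken from % viability versus log concentration, 3 experiments.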
# NCI-H1299 = assay: Antiproliferative activity against human NCI-H1299 cells expressing FASN assessed as reduction in cell viability after 72 hrs by MTS assay; assay type: functional, cell-based; conditions: NCI-H1299, 72 h; procedure, shortened: as §1
# NCI-H1650 = assay: Antiproliferative activity against human NCI-H1650 cells expressing FASN assessed as reduction in cell viability after 72 hrs by MTS assay; assay type: functional, cell-based; conditions: NCI-H1650, 72 h; procedure, shortened: as §1
# [3] = Kinetic solubility of the compound in universal buffer at pH 7.4 measured at 25 degC after 24 hrs by UV/Visible spectroscopic analysis; assay type: physicochemical; conditions: read-out: Kinetic_solubility
IC50 (NCI-H1703 [2]),IC50 (NCI-H1299),IC50 (NCI-H1650),solubility kinetic at 24 h [3],Compound,inhibition at 25 µM (NCI-H1703 [1])
17.2 µM,37.2 µM,40.2 µM,,O=C(Oc1ccc(/C=C/c2cccc(OC(=O)c3ccc(O)cc3)c2)cc1)c1ccc(O)cc1,> 50%
11.2 µM,8.5 µM,16 µM,,O=C(Oc1ccc(/C=C/c2ccccc2)cc1)c1cc(O)c(O)c(O)c1,> 50%
,,,,COc1cc(C(=O)Oc2ccc(Cc3ccc(OC(=O)c4cc(OC)c(OC)c(OC)c4)cc3)cc2)cc(OC)c1OC,< 50%
5.8 µM,4.2 µM,7.4 µM,0.4 µM,O=C(Oc1ccc(-c2ccc(OC(=O)c3cc(O)c(O)c(O)c3)cc2)cc1)c1cc(O)c(O)c(O)c1,
,,,,O=C(Oc1cccc(/C=C/c2ccccc2)c1)c1cc(O)c(O)c(O)c1,< 50%
39.3 µM,25.9 µM,122 µM,,O=C(Oc1ccccc1Cc1ccccc1OC(=O)c1cc(O)c(O)c(O)c1)c1cc(O)c(O)c(O)c1,> 50%
